High-throughput results as filed in PubChem.
These entries were drawn from the full list.
Apaf-1 act: activates human Apaf-1 apoptosome | O14727 | Apaf-1 apoptosome caspase-3 activation, DEVD-Rh110 fluorescence; active compounds read low | activity change, negative = activation, % at 20 µM | 330,000 tested, 0.31% active | AID 489031;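 active = activity change at or below -40% at 20 µM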
Target sequence (O14727 whole entry, looked up): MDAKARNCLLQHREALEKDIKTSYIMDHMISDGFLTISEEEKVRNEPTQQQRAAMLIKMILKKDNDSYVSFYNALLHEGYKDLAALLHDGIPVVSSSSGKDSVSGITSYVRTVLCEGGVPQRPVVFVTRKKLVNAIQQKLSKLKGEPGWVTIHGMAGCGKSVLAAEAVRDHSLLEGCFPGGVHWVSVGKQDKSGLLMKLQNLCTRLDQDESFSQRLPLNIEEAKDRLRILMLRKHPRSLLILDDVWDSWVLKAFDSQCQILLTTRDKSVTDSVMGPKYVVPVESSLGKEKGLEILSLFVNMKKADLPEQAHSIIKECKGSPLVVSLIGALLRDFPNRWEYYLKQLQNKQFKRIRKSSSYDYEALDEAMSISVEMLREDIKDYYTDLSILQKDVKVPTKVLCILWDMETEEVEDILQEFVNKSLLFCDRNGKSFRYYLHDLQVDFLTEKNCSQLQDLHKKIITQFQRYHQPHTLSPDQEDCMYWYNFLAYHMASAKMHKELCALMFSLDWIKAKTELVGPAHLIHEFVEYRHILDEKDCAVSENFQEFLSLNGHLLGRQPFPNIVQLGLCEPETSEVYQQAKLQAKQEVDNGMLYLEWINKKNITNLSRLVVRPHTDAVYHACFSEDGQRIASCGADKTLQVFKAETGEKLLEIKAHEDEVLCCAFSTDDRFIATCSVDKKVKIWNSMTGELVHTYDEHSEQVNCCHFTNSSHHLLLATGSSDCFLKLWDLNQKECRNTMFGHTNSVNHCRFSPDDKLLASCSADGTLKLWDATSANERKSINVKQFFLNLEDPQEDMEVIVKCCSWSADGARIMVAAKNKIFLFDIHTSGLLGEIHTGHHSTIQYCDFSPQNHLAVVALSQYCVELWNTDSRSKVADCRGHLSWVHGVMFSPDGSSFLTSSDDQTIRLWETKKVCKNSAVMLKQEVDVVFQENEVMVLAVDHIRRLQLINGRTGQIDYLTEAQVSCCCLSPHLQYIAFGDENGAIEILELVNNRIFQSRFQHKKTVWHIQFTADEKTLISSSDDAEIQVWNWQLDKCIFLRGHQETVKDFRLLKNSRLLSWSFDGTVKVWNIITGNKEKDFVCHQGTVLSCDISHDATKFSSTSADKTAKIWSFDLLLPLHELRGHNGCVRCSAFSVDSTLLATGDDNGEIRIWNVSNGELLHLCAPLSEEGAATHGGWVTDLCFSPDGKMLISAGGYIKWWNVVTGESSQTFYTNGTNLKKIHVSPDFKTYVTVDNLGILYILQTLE
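system = biochemical Apaf-1 apoptosome reconstitution | buffer or medium = 20 mM HEPES pH 7.5 with CHAPS, BSA | also added = dATP and cytochrome c as apoptosome triggers, (Z-DEVD)2-Rh110 substrate | incubation = 30 min compound preincubation and 50 min reaction, both room temperature | measured by = fluorescence, 540 nm emission, 480 nm excitation | read-out basis = Caspase-3 cleavage activity downstream of Apaf-1 activation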
Rh110 interf act: interferes with Rh110 fluorescence, flagging false Apaf-1 activators; shares compounds with Apaf-1 act; Rh110 fluorescence interference, quenched caspase reaction, Ex480/Em540; fluorescence interference (activity change), % at 20 µM, hits read low; 980 tested, under 10 active; AID 504616;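 active = mean activity change at or below -40% when tested at 20 µM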
Apaf-1 act conf: Apaf-1 (human) activation, single-dose confirmed | shares compounds with Apaf-1 act | reconstituted apoptosome caspase-3 activity, DEVD-Rh110 fluorescence; active compounds read low | activity change, negative = activation, % at 20 µM | 980 tested, 5% active;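 active = mean activity change at or below -40%, meaning activation of 40% or more, at 20 µM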
Apaf1 act interf: shows fluorescence interference in the Apaf-1 activator assay format; shares compounds with Apaf-1 act; fluorescence interference counterscreen; EC50, µM; 55 tested, under 10 active; call rule not given here
A number is an active result.

What do the screens show for `CC(C)CCn1c(CN2CCOCC2)nc2c1c(=O)n(C)c(=O)n2C`?
Apaf-1 act: -44; Rh110 interf act: inactive; Apaf-1 act conf: inactive

How did COc1cc(OC)c2c(-c3ccccc3)cc(=O)oc2c1C(CCN1CCCCC1)c1ccc(N(C)C)cc1 (configuration not stated) do in these assays?
Apaf-1 act: inactive

What do the screens show for `Cc1[nH]cnc1CSCc1ccc(Cl)cc1`?
Apaf-1 act: -426.1; Rh110 interf act: inactive; Apaf-1 act conf: inactive

What do the screens show for `COc1ccc(-n2nc3ccc(N)cc3n2)cc1Cl`?
Apaf-1 act: inactive

What do the screens show for `O=C1c2ccccc2-c2c1nc1c([n+]2[O-])CCCC1`?
Apaf-1 act: inactive

Results for CC(=O)[C@@H]1[C@@H]2C(=O)N(Cc3ccccc3)C(=O)[C@@H]2C2c3ccccc3C=CN21 (some centres not stated) ?
Apaf-1 act: inactive

How did CCc1sc(NC(=O)CCC(=O)O)nc1-c1cc2ccccc2oc1=O do in these assays?
Apaf-1 act: -222.7; Rh110 interf act: inactive; Apaf-1 act conf: inactive

What do the screens show for `COc1ccc(C[C@H]2CN3C(=NC[C@H]3Cc3ccccc3)N2CCNC(=O)c2ccc(C)c(Br)c2)cc1`?
Apaf-1 act: inactive

How did NC1(C#Cc2ccc3oc(=O)c(-n4cc(-c5ccsc5)nn4)cc3c2)CCCCC1 do in these assays?
Apaf-1 act: inactive

Results for CCN1/C(=C/C=C/C=C/c2sc3ccccc3[n+]2CC)Sc2ccccc21 ?
Apaf-1 act: inactive

Results for NC(=O)CSc1ncc(-c2ccc([N+](=O)[O-])cc2)[nH]1 ?
Apaf-1 act: -244; Rh110 interf act: inactive; Apaf-1 act conf: inactive

What do the screens show for `Cc1cccc(OCc2n(CC(=O)OC3CC(C)CCC3C(C)C)c3ccccc3[n+]2C)c1` (configuration not stated)?
Apaf-1 act: inactive

How did Cc1cc(C)n(CC(C)C(=O)O)n1 (configuration not stated) do in these assays?
Apaf-1 act: -165; Rh110 interf act: inactive; Apaf-1 act conf: -104; Apaf1 act interf: inactive

How did Cc1ccccc1OCc1n(CC(=O)OC2CC(C)CCC2C(C)C)c2ccccc2[n+]1C (configuration not stated) do in these assays?
Apaf-1 act: inactive

How did Nc1ncc(Br)cc1N=Cc1ccccc1 do in these assays?
Apaf-1 act: inactive

How did O=C(NC1(O)C(=O)c2ccccc2C1=O)c1ccc(C(F)(F)F)cc1 do in these assays?
Apaf-1 act: inactive

Results for Cc1cccc(OCCCC(=O)NNC(=O)CCN2CCN(c3ccccc3)CC2)c1 ?
Apaf-1 act: -630; Rh110 interf act: inactive; Apaf-1 act conf: inactive

Results for CCOc1ccc(OCc2ccc(C(=O)Nc3cccnc3)cc2)cc1 ?
Apaf-1 act: -51; Rh110 interf act: inactive; Apaf-1 act conf: inactive

Results for Cc1ccc(NC2=C(N3CCOCC3)C(=O)c3ccccc3C2=O)cc1 ?
Apaf-1 act: inactive

How did Cc1ccc(S(=O)(=O)N2CCN(c3nc(CN4CCCC4)nc4sc(C)c(C)c34)CC2)cc1 do in these assays?
Apaf-1 act: inactive

Results for COc1ccc(-c2cc(=O)[nH][nH]2)cc1OC ?
Apaf-1 act: inactive

Results for O=C1/C(=C/c2ccccn2)SC(=S)N1c1ccc(O)cc1 ?
Apaf-1 act: -47.2; Rh110 interf act: inactive; Apaf-1 act conf: inactive

Results for O=C(CSc1nnnn1-c1ccc(C(=O)O)cc1)NC1CC1 ?
Apaf-1 act: -324; Rh110 interf act: inactive; Apaf-1 act conf: inactive

What do the screens show for `Cc1cc2ccccc2n1CCNC(=O)C1CCCCC1`?
Apaf-1 act: inactive

What do the screens show for `O=C(c1ccco1)N1CCN(C(=O)c2cn(-c3ccccc3)nc2-c2ccc(F)cc2)CC1`?
Apaf-1 act: inactive

How did COc1cc([N+](=O)[O-])ccc1NC(=O)CN1CCc2cc(OC)c(OC)cc2C1 do in these assays?
Apaf-1 act: inactive

What do the screens show for `CNC[C@H](Cc1cccc2ccccc12)NC[C@H](CCSC)NCC1CCC(C(C)(C)C)CC1` (some centres not stated)?
Apaf-1 act: inactive

How did c1ccc(-c2c(-c3ccccc3)n(Cc3ccco3)c3ncnc(NCCCn4ccnc4)c23)cc1 do in these assays?
Apaf-1 act: inactive

Results for O=C(O)c1ccc(N2C(=O)/C(=C/c3ccc(-c4ccc([N+](=O)[O-])cc4)o3)C=C2c2ccccc2)cc1 ?
Apaf-1 act: inactive

How did COc1ccc(-c2nn(-c3ccccc3)cc2/C=C(\C#N)C(N)=O)cc1[N+](=O)[O-] do in these assays?
Apaf-1 act: -53; Rh110 interf act: inactive; Apaf-1 act conf: inactive

Results for Cc1c(/C=N/Nc2nc3ccccc3[nH]2)c2ccccc2n1C ?
Apaf-1 act: inactive

Results for CCSc1nsc(NC(=O)Nc2ccc(F)cc2F)n1 ?
Apaf-1 act: -95; Rh110 interf act: inactive; Apaf-1 act conf: inactive

Results for O=C(Oc1ccc[nH]c1=O)c1cc([N+](=O)[O-])cc([N+](=O)[O-])c1 ?
Apaf-1 act: inactive

How did CCC[C@@H](CN1CCC[C@H]1CN1C(N)=NC[C@H]1CC(C)C)N1C[C@@H](Cc2ccccc2)N(CCc2ccc(Cl)c(Cl)c2)C1=N do in these assays?
Apaf-1 act: inactive

Results for Cc1ccc(NC(=S)Nc2cccc3ccccc23)cc1F ?
Apaf-1 act: inactive

How did O=C1C(Nc2cccc(O)c2)=C(N2CCCCC2)C(=O)c2ccccc21 do in these assays?
Apaf-1 act: inactive

How did NC1=NC[C@@H](CC2CCCCC2)N1CCc1cc(C(F)(F)F)cc(C(F)(F)F)c1 do in these assays?
Apaf-1 act: inactive

What do the screens show for `C/C(=N\NC(=O)c1ccccc1)c1ccc(NC(=O)c2cccs2)cc1`?
Apaf-1 act: -143; Rh110 interf act: inactive; Apaf-1 act conf: inactive

How did Cc1cc(C)c(S(=O)(=O)/N=C2\C=C(NS(=O)(=O)c3ccccc3)C(=O)c3ccccc32)c(C)c1 do in these assays?
Apaf-1 act: inactive

What do the screens show for `O=C(Nc1ccncc1NC(=O)c1cccc([N+](=O)[O-])c1)c1cccc([N+](=O)[O-])c1`?
Apaf-1 act: -40; Rh110 interf act: inactive; Apaf-1 act conf: inactive

Results for Cc1cc(-c2nnc(CCC(=O)NC(C)(C)C34CC5CC(CC(C5)C3)C4)o2)no1 ?
Apaf-1 act: -55; Rh110 interf act: inactive; Apaf-1 act conf: inactive

Results for COc1ccc2[nH]c3c(=O)n(/N=C/c4ccc(OC)c(CN5CCCC5)c4)c(C)nc3c2c1 ?
Apaf-1 act: inactive

How did O=C(O)c1ccc2nc(-c3ccco3)c(-c3ccco3)nc2c1 do in these assays?
Apaf-1 act: inactive

Results for CCCCCCCCCCOC(=O)Cn1c(COc2ccc(OC)cc2)[n+](C)c2ccccc21 ?
Apaf-1 act: inactive

Results for O=C(c1ccc2nc(-c3ccco3)c(-c3ccco3)nc2c1)N1CCN(c2ccccc2)CC1 ?
Apaf-1 act: inactive
